Active and inactive are the calls of the source. The rule behind the calls is not given here.
Tests used:
[1] = molecular target: Toll-like receptor 3 (Homo sapiens) (UniProt O15455); assay: Activation of human TLR3 expressed in HEK293 assessed as induction of NF-kappaB activity reporter gene assay; type: cell-based
PBMC [2] = assay: Immunomodulatory activity in human PBMC assessed as induction of TNFalpha at 100 ug/ml after 24 hrs; type: functional, cell-based
How it was run: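 Human PBMCs plated at 5 × 10^6 cells/mL; compounds dissolved in PBS added at various concentrations, 37 °C for 24 h. Supernatant cytokines/chemokines quantified with human Luminex multiplex kit.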

Splenocyte = assay: Immunomodulatory activity in C57BL/6 mouse splenocytes bearing TLR7 receptor assessed as IL12 release at 100 ug/ml after 24 hrs by ELISA; type: functional, cell-based
How it was run: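 C57BL/6 splenocytes in RPMI 1640 with 10% FBS, penicillin/streptomycin, 2 mM L-glutamine, plated at 5 × 10^6 cells/mL; compounds in PBS added, 37 °C for 24 h. Supernatant IL-12 and IL-6 by ELISA; representative of three independent experiments.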

[3] = molecular target: T1, Toll-like receptor 7 (Homo sapiens) (UniProt Q9NYK1); assay: Activation of human TLR7 expressed in HEK293XL assessed as fold induction of NF-kappaB activity at 50 ug/ml after 18 hrs by reporter gene assay relative to control
T1 sequence (whole entry): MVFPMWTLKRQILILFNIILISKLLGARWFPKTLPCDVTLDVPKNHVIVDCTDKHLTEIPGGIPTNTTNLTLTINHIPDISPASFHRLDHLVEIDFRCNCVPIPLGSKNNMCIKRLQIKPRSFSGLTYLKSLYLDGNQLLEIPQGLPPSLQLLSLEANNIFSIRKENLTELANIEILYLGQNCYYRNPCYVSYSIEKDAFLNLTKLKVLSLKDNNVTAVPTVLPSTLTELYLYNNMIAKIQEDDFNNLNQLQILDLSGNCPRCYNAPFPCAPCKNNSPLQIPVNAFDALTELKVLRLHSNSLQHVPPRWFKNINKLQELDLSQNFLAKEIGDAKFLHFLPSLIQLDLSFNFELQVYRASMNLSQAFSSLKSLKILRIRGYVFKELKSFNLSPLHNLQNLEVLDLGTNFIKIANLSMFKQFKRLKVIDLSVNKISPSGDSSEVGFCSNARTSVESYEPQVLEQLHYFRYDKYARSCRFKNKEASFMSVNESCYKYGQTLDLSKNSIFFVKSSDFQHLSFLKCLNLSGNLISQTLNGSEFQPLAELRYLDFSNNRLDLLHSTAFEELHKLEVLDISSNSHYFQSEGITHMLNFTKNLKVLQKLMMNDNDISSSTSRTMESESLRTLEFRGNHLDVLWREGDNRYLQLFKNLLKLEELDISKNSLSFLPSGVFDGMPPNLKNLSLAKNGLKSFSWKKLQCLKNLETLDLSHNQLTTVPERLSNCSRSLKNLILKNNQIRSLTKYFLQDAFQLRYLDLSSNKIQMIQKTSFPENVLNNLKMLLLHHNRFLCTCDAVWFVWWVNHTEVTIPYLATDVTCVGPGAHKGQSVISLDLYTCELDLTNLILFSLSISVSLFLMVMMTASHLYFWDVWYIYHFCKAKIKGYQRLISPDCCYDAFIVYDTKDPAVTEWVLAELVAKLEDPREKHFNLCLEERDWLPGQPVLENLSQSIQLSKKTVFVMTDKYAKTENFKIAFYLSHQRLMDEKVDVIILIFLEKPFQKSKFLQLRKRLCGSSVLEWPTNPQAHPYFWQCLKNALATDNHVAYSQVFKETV
How it was run: (§1)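 HEK293 cells stably expressing human TLR7 or TLR8, transiently transfected with SEAP reporter plasmid; medium replaced, SIMRA compounds added, 18 h incubation. Supernatant SEAP measured by QuantiBlue; expressed as fold increase in NF-κB activity over PBS control. Tabulated data at 50 μg/mL, representative of three independent experiments.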

[4] = molecular target: T2, Toll-like receptor 8 (Homo sapiens) (UniProt Q9NR97); assay: Activation of human TLR8 expressed in HEK293XL assessed as fold induction of NF-kappaB activity at 50 ug/ml after 18 hrs by reporter gene assay relative to control; how it was run: as §1
T2 sequence (whole entry): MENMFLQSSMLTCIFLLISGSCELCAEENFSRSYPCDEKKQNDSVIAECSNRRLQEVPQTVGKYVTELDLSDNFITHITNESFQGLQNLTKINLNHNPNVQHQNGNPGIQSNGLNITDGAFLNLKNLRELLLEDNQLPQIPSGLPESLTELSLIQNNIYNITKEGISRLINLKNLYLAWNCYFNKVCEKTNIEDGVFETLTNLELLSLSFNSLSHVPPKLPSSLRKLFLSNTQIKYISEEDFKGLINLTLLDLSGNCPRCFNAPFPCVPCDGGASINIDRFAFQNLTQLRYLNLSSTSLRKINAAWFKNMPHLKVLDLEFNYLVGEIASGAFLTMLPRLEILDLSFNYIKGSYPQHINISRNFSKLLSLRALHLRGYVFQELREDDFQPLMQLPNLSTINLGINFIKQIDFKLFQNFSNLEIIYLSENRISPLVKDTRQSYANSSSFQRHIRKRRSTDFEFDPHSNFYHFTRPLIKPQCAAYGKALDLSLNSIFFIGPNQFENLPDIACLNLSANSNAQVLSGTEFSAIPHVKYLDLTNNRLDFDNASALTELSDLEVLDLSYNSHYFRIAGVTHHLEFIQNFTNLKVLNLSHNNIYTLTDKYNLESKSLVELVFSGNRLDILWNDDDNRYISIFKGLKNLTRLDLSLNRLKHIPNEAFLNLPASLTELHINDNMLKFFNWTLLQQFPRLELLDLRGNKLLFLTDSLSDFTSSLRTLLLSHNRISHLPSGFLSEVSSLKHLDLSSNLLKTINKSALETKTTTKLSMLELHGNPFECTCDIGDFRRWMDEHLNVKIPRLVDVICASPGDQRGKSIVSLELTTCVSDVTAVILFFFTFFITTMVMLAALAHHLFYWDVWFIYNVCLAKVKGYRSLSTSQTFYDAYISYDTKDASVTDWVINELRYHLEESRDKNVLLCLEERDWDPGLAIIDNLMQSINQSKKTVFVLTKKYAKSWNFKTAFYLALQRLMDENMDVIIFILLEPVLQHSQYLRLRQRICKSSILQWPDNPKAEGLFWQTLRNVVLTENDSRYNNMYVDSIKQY

PBMC [5] = assay: Immunomodulatory activity in human PBMC assessed as induction of IFN-alpha at 100 ug/ml after 24 hrs

Toll-like receptor 3 (Homo sapiens), sequence (O15455 whole entry): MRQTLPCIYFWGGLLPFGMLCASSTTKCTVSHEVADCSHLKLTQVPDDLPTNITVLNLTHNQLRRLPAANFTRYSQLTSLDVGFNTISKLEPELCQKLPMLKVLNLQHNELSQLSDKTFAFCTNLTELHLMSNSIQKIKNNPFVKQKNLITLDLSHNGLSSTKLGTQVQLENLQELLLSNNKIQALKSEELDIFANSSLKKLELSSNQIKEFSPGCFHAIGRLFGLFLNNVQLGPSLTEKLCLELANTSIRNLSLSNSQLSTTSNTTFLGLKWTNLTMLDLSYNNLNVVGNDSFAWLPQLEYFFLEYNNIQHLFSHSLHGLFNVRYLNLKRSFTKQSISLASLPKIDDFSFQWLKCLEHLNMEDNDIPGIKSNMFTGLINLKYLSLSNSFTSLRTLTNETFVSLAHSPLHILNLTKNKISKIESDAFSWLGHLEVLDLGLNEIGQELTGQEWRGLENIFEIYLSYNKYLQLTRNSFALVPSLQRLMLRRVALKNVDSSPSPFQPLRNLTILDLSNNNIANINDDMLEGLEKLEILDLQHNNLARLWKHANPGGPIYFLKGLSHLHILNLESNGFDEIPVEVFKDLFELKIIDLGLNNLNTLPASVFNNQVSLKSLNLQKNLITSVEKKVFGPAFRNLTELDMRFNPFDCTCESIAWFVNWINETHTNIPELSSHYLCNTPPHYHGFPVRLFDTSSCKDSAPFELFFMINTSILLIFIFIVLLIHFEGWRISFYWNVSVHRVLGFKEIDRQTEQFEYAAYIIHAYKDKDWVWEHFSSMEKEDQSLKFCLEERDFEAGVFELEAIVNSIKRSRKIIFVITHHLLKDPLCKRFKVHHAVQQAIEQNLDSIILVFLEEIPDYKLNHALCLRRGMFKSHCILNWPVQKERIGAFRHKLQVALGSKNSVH

SMILES: Nc1ccn([C@@H]2O[C@H](CO)[C@@H](OP(=O)(S)OC[C@H]3O[C@@H](n4ccc(=O)[nH]c4=O)[C@H](O)[C@@H]3OP(=O)(S)OC[C@H]3O[C@@H](n4ccc(=O)[nH]c4=O)[C@H](O)[C@@H]3OP(=O)(S)OC[C@H]3O[C@@H](n4ccc5c(=O)[nH]c(N)nc54)[C@H](O)[C@@H]3OP(=O)(S)OC[C@H]3O[C@@H](n4ccc(=O)[nH]c4=O)[C@H](O)[C@@H]3OP(=O)(S)OC[C@H]3O[C@@H](n4ccc5c(=O)[nH]c(N)nc54)[C@H](O)[C@@H]3OP(=O)(S)OC[C@H]3O[C@@H](n4cnc5c(N)ncnc54)[C@H](O)[C@@H]3OP(=O)(S)OC[C@H]3O[C@@H](n4ccc5c(=O)[nH]c(N)nc54)[C@H](O)[C@@H]3OP(=O)(S)OC[C@H]3O[C@@H](n4ccc(N)nc4=O)[C@H](O)[C@@H]3OP(=O)(S)OC[C@H]3O[C@@H](n4ccc(=O)[nH]c4=O)[C@H](O)[C@@H]3OP(=O)(S)OC[C@H]3O[C@@H](n4ccc(=O)[nH]c4=O)[C@H](O)[C@@H]3OP(=O)(S)OCC(O)COP(=O)(S)O[C@H]3[C@@H](O)[C@H](n4ccc(=O)[nH]c4=O)O[C@@H]3COP(=O)(S)O[C@H]3[C@@H](O)[C@H](n4ccc(=O)[nH]c4=O)O[C@@H]3COP(=O)(S)O[C@H]3[C@@H](O)[C@H](n4ccc(N)nc4=O)O[C@@H]3COP(=O)(S)O[C@H]3[C@@H](O)[C@H](n4ccc5c(=O)[nH]c(N)nc54)O[C@@H]3COP(=O)(S)O[C@H]3[C@@H](O)[C@H](n4cnc5c(N)ncnc54)O[C@@H]3COP(=O)(S)O[C@H]3[C@@H](O)[C@H](n4ccc5c(=O)[nH]c(N)nc54)O[C@@H]3COP(=O)(S)O[C@H]3[C@@H](O)[C@H](n4ccc(=O)[nH]c4=O)O[C@@H]3COP(=O)(S)O[C@H]3[C@@H](O)[C@H](n4ccc5c(=O)[nH]c(N)nc54)O[C@@H]3COP(=O)(S)O[C@H]3[C@@H](O)[C@H](n4ccc(=O)[nH]c4=O)O[C@@H]3COP(=O)(S)O[C@H]3[C@@H](O)[C@H](n4ccc(=O)[nH]c4=O)O[C@@H]3COP(=O)(S)O[C@H]3[C@@H](O)[C@H](n4ccc(N)nc4=O)O[C@@H]3CO)[C@H]2O)c(=O)n1 (some centres not stated)
- Activity [1]: inactive
- Activity (PBMC [2]): 403 pg/mL
- Activity (Splenocyte): Active
- fold change (FC) [3]: 28.9
- fold change (FC) [4]: 1.5
- IFN-alpha (PBMC [5]): 138 pg/mL

SMILES: Nc1ccn([C@@H]2O[C@H](COP(O)(=S)O[C@H]3[C@@H](O)[C@H](n4ccc(=O)[nH]c4=O)O[C@@H]3COP(O)(=S)O[C@H]3[C@@H](O)[C@H](n4ccc(=O)[nH]c4=O)O[C@@H]3COP(O)(=S)O[C@H]3[C@@H](O)[C@H](n4ccc(N)nc4=O)O[C@@H]3COP(O)(=S)O[C@H]3[C@@H](O)[C@H](n4ccc5c(=O)[nH]c(N)nc54)O[C@@H]3COP(O)(=S)O[C@H]3[C@@H](O)[C@H](n4ccc(=O)[nH]c4=O)O[C@@H]3COP(O)(=S)O[C@H]3[C@@H](O)[C@H](n4ccc(N)nc4=O)O[C@@H]3COP(O)(=S)O[C@H]3[C@@H](O)[C@H](n4ccc5c(=O)[nH]c(N)nc54)O[C@@H]3COP(O)(=S)O[C@H]3[C@@H](O)[C@H](n4ccc(=O)[nH]c4=O)O[C@@H]3CO)[C@@H](OP(O)(=S)OC[C@H]3O[C@@H](n4ccc(=O)[nH]c4=O)[C@H](O)[C@@H]3OP(O)(=S)OC[C@H]3O[C@@H](n4ccc5c(=O)[nH]c(N)nc54)[C@H](O)[C@@H]3OP(O)(=S)OCC(O)COP(O)(=S)O[C@H]3[C@@H](O)[C@H](n4ccc5c(=O)[nH]c(N)nc54)O[C@@H]3COP(O)(=S)O[C@H]3[C@@H](O)[C@H](n4ccc(=O)[nH]c4=O)O[C@@H]3COP(O)(=S)O[C@H]3[C@@H](O)[C@H](n4ccc(N)nc4=O)O[C@@H]3COP(O)(=S)O[C@H]3[C@@H](O)[C@H](n4ccc(=O)[nH]c4=O)O[C@@H]3COP(O)(=S)O[C@H]3[C@@H](O)[C@H](n4ccc(=O)[nH]c4=O)O[C@@H]3COP(O)(=S)O[C@H]3[C@@H](O)[C@H](n4ccc(N)nc4=O)O[C@@H]3COP(O)(=S)O[C@H]3[C@@H](O)[C@H](n4ccc5c(=O)[nH]c(N)nc54)O[C@@H]3COP(O)(=S)O[C@H]3[C@@H](O)[C@H](n4ccc(=O)[nH]c4=O)O[C@@H]3COP(O)(=S)O[C@H]3[C@@H](O)[C@H](n4ccc(N)nc4=O)O[C@@H]3COP(O)(=S)O[C@H]3[C@@H](O)[C@H](n4ccc5c(=O)[nH]c(N)nc54)O[C@@H]3COP(O)(=S)O[C@H]3[C@@H](O)[C@H](n4ccc(=O)[nH]c4=O)O[C@@H]3CO)[C@H]2O)c(=O)n1 (some centres not stated)
- Activity [1]: inactive
- Activity (PBMC [2]): 385 pg/mL
- Activity (Splenocyte): Active
- fold change (FC) [3]: 16.1
- fold change (FC) [4]: 4.7
- IFN-alpha (PBMC [5]): 385 pg/mL
